Active and inactive are the calls of the source. No cut-off for these calls is given here.
Columns and labels:
[1] = test system: HCT-116; experiment: Cell cycle arrest in human HCT116 cells assessed as accumulation at S-phase at GI50 by tritiated thymidine incorporation assay; type: functional, cell-based
[2] = test system: Escherichia coli; experiment: Inhibition of Escherichia coli polymerase DNA polymerase 1 Klenow fragment assessed as inhibition of incorporation of dTTP into activated DNA primer after 60 mins
[3] = Inhibition of T7 RNA polymerase assessed as inhibition of incorporation of [3H]UTP after 30 mins by liquid scintillation counting; design: species or system Escherichia phage T7
[4] = biological target: DNA polymerase beta (Rattus norvegicus, UniProt P06766); experiment: Inhibition of rat DNA polymerase beta expressed in Escherichia coli JMpbeta5 assessed as inhibition of incorporation of dTTP into poly(dA)/oligo(dT)18 after 60 mins
Method in brief: (§1)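 Compound in DMSO was sonicated for 30 s, then held with enzyme (0.05 units final) at 0 °C for 10 min in 50 mM Tris-HCl pH 7.5, 1 mM DTT, 50% glycerol, 0.1 mM EDTA. The mixture was added to the standard reaction mix with poly(dA)/oligo(dT)18 (A/T = 2/1) and dTTP, 37 °C, 60 min. Activity was relative to no-inhibitor control; mean ± SE, three independent experiments.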

[5] = test system: Oryza sativa; experiment: Inhibition of rice cv. Nipponbare recombinant C-terminal-His6-tagged DNA polymerase lambda expressed in Escherichia coli assessed as inhibition of incorporation of dTTP into activated DNA primer after 60 mins
[6] = Inhibition of calf DNA primase of polymerase alpha; design: species or system Bos taurus
[7] = Inhibition of calf DNA polymerase alpha assessed as inhibition of incorporation of dTTP into poly(dA)/oligo(dT)18 after 60 mins; design: species or system Bos taurus; method in brief: as §1
[8] = test system: HeLa; experiment: Growth inhibition of human HeLa cells after 24 hrs by WST-1 assay; type: functional
Method in brief: (§2)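 Cancer cells were grown in McCoy's 5A with 10% FBS and penicillin/streptomycin, 37 °C, 5% CO2. Cells were seeded at 1 × 10^4 per well, cultured 12 h, then given compound (10 mM DMSO stock diluted in medium, 0.5% DMSO) for 24 h. WST-1 was added for 4 h and absorbance read at 450/630 nm. GI50 given as mean ± SE, five independent experiments.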

[9] = biological target: Inosine-5'-monophosphate dehydrogenase 2 (Mus musculus, UniProt P24547); experiment: Inhibition of mouse IMP dehydrogenase 2
[10] = test system: HCT-116; experiment: Growth inhibition of against human HCT116 cells after 24 hrs by WST-1 assay; type: functional; conditions: HCT-116, 24 h; method in brief: as §2
[11] = Inhibition of Escherichia coli polymerase DNA polymerase 1 klenow fragment assessed as inhibition of incorporation of dTTP into poly(dA)/oligo(dT)18 after 60 mins; method in brief: as §1
[12] = test system: Thermus aquaticus; experiment: Inhibition of Thermus aquaticus DNA polymerase assessed as inhibition of incorporation of dTTP into activated DNA primer after 60 mins
[13] = Inhibition of cauliflower DNA polymerase alpha assessed as inhibition of incorporation of dTTP into poly(dA)/oligo(dT)18 after 60 mins; design: species or system Brassica oleracea var. botrytis; method in brief: as §1
[14] = test system: Brassica oleracea var. botrytis; experiment: Inhibition of cauliflower DNA polymerase alpha assessed as inhibition of incorporation of dTTP into activated DNA primer after 60 mins
[15] = biological target: T1, DNA-directed DNA polymerase (Enterobacteria phage T4, UniProt P04415); experiment: Inhibition of T4 bacteriophage DNA polymerase assessed as inhibition of incorporation of dTTP into poly(dA)/oligo(dT)18 after 60 mins; design: species or system Tequatrovirus T4; method in brief: as §1
T1 sequence (P04415 whole entry): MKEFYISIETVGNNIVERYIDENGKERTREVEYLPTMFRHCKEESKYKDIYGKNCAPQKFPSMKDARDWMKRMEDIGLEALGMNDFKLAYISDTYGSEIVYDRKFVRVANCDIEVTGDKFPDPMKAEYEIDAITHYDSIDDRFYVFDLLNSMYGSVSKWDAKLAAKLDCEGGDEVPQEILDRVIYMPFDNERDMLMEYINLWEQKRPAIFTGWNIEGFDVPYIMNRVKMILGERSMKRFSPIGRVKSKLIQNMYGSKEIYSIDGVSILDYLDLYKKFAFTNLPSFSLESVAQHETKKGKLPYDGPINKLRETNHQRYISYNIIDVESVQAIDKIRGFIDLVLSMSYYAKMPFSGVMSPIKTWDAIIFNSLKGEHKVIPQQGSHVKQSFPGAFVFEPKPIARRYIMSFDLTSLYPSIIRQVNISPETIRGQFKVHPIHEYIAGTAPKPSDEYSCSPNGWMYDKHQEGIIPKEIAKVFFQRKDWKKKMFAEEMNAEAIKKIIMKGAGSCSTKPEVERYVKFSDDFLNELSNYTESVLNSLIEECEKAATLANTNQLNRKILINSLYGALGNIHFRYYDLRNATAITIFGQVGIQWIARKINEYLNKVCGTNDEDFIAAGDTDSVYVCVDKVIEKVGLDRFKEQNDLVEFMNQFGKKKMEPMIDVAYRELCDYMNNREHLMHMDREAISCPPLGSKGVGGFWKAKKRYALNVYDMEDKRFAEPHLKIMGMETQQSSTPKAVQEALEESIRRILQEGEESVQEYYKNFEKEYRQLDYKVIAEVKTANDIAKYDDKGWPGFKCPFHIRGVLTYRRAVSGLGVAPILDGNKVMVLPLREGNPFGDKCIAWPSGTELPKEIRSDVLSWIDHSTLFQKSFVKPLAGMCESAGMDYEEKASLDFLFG

[16] = Inhibition of Thermus aquaticus DNA polymerase assessed as inhibition of incorporation of dTTP into poly(dA)/oligo(dT)18 after 60 mins at 74 degC
Method in brief: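 Taq pol (0.05 units) was preincubated with compound (DMSO, sonicated) at 0 °C for 10 min, then reacted with poly(dA)/oligo(dT)18 (A/T = 2/1) and dTTP at 74 °C for 60 min. Activity was expressed relative to no-inhibitor control; mean ± SE, three independent experiments.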

[17] = biological target: Human immunodeficiency virus type 1 reverse transcriptase (Human immunodeficiency virus 1, UniProt Q72547); experiment: Inhibition of HIV-1 reverse transcriptase assessed as inhibition of incorporation of dTTP into poly(rA)/oligo(dT)18 after 60 mins
Method in brief: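 Enzyme (0.05 units) was preincubated with compound in DMSO at 0 °C for 10 min in Tris-HCl pH 7.5/DTT/glycerol/EDTA buffer, then reacted at 37 °C for 60 min. Substrates were poly(rA)/oligo(dT)18 (A/T = 2/1) plus dTTP for HIV-1 RT, and oligo(dT)18 (3′-OH) primer plus dTTP for calf thymus TdT. Activity was relative to uninhibited control; mean ± SE of three experiments.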

[18] = Growth inhibition of HUVEC cells after 72 hrs by WST-1 assay; type: cell-based; conditions: human
Method in brief: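 Normal cells (HDF, HUVEC) were grown in Eagle's MEM with 4.5 g/L glucose, 10% FCS, 5 mM L-glutamine and penicillin/streptomycin, 37 °C, 5% CO2. Cells were seeded at 1 × 10^4 per well, cultured 12 h, then exposed to compound (0.5% DMSO final) for 72 h. Viability was read by WST-1 at 450/630 nm. GI50 given as mean ± SE of five experiments.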

Chain of Inosine-5'-monophosphate dehydrogenase 2 (P24547 whole entry): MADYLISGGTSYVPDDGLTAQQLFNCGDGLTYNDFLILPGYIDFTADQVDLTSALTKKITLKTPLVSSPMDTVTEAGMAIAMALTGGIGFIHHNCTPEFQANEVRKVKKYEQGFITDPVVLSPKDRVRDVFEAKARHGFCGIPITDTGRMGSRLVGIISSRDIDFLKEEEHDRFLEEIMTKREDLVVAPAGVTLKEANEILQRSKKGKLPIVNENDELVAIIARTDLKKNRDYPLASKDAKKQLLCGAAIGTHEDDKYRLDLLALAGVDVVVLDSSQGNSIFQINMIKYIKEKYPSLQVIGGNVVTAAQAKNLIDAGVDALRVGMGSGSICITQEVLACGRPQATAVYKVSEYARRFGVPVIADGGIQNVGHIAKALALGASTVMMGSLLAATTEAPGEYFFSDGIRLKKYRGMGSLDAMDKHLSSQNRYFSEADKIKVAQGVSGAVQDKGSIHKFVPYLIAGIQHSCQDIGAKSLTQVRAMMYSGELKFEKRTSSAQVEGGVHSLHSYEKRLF

## Cc1cc(O)cc(O)c1C(=O)O[C@H]1[C@@H]2COC(/C=C/CO)=CC2=CC(=O)[C@@]1(C)O [PINOPHILIN B]
[1]
  Activity: Active
[2]
  inhibition: inactive
[3]
  IC50: > 200 µM
[4]
  IC50: > 200 µM
[5]
  inhibition: inactive
[6]
  IC50: > 200 µM
[7]
  IC50: 89.5 µM
[8]
  GI50: 99 µM
[9]
  IC50: > 200 µM
[10]
  GI50: 92.5 µM
[11]
  IC50: > 200 µM
[12]
  inhibition: inactive
[13]
  IC50: > 200 µM
[14]
  inhibition: inactive
[15]
  IC50: > 200 µM
[16]
  IC50: > 200 µM
[17]
  IC50: > 200 µM
[18]
  GI50 at 72 h: > 200 µM

## C/C=C/C1=CC2=CC(=O)[C@@](C)(O)[C@@H](OC(=O)c3c(C)cc(O)cc3O)[C@@H]2CO1
[1]
  Activity: Active
[2]
  inhibition: inactive
[3]
  IC50: > 200 µM
[4]
  IC50: > 200 µM
[5]
  inhibition: inactive
[6]
  IC50: > 200 µM
[7]
  IC50: 63.2 µM
[8]
  GI50: 68.8 µM
[9]
  IC50: > 200 µM
[10]
  GI50: 64.6 µM
[11]
  IC50: > 200 µM
[12]
  inhibition: inactive
[13]
  IC50: > 200 µM
[14]
  inhibition: inactive
[15]
  IC50: > 200 µM
[16]
  IC50: > 200 µM
[17]
  IC50: > 200 µM
[18]
  GI50 at 72 h: > 200 µM

## C/C=C/C1=CC2=CC(=O)[C@@](C)(OC(=O)c3c(C)cc(O)cc3O)[C@@H](O)[C@@H]2CO1 [PINOPHILIN A]
[1]
  Activity: Active
[2]
  inhibition: inactive
[3]
  IC50: > 200 µM
[4]
  IC50: > 200 µM
[5]
  inhibition: inactive
[6]
  IC50: > 200 µM
[7]
  IC50: 49.1 µM
[8]
  GI50: 55.6 µM
[9]
  IC50: > 200 µM
[10]
  GI50: 51.3 µM
[11]
  IC50: > 200 µM
[12]
  inhibition: inactive
[13]
  IC50: > 200 µM
[14]
  inhibition: inactive
[15]
  IC50: > 200 µM
[16]
  IC50: > 200 µM
[17]
  IC50: > 200 µM
[18]
  GI50 at 72 h: > 200 µM

Source: ChEMBL document CHEMBL2010709, “Pinophilins A and B, inhibitors of mammalian A-, B-, and Y-family DNA polymerases and human cancer cell proliferation” (J Nat Prod, 2012)
